An excerpt weighted towards active compounds, which were near 4.2% of everything screened.
Cl transport mod: KCC2 cotransporter modulators, thallium flux, primary screen, cell-based, HEK293 KCC2, FluoZin-2 fluorescence, MLSMR; B-score of Tl+ flux slope (higher = more flux/activation; lower = inhibition) at 10 µM; 190,000 tested, 2.2% active; KCC2 cells, thallium flux FluoZin-2 fluorescence;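 active means thallium flux slope and its plate-corrected score both differing from the plate sample mean at a set confidence after two filtering rounds, in either direction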;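 further: slope of fluorescence scaled to starting intensity during 10 to 20 s after thallium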
Target sequence (Q9H2X9 whole entry, looked up): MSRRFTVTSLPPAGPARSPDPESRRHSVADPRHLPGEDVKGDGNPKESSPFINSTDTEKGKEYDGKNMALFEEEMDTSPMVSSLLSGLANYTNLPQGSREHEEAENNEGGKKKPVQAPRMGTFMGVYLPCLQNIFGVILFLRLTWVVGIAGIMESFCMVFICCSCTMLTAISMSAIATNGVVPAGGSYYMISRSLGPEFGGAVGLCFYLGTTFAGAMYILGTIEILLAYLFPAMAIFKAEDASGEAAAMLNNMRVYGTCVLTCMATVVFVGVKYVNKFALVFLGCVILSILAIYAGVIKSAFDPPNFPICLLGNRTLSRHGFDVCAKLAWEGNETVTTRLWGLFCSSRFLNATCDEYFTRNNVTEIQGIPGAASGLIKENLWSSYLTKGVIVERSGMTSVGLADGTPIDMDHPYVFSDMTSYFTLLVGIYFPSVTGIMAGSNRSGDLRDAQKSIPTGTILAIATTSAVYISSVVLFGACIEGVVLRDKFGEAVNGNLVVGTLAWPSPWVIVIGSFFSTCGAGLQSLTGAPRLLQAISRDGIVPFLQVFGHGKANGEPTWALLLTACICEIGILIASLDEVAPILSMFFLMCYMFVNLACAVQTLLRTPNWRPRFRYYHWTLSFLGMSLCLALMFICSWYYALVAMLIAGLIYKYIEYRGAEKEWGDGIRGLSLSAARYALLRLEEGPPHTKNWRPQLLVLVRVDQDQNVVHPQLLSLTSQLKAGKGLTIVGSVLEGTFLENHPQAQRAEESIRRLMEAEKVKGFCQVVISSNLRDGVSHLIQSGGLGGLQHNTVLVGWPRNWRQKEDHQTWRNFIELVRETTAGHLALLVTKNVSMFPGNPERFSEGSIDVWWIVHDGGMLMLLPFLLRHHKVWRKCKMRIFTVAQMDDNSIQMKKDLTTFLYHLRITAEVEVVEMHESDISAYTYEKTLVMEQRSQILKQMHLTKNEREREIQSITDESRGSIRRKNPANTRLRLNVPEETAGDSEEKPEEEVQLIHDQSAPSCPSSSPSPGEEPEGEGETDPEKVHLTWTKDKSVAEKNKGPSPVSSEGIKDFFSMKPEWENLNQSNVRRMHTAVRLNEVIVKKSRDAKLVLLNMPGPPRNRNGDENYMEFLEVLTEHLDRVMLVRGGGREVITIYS
Rad51 HR inh: human RAD51 strand exchange inhibitors, primary screen, biochemical, fluorescence; DNA repair protein RAD51 homolog 1 (Homo sapiens), Q06609; hRad51 DNA strand exchange, fluorescence dequenching; inhibition, % at 10 µM; 200,000 tested, 0.085% active;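 active means inhibition above 40% at the single screening dose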;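 further: 0% = DMSO control wells and 100% = blanks with heterologous ssDNA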
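Material: human Rad51–ssDNA filaments; Probe or stimulus: labelled 47-mer dsDNA for strand exchange; Doses: single 10 µM dose; Incubation: 37 °C 15-min filament assembly, 30-min compound preincubation, 15-min exchange; Technique: FRET fluorescence dequenching, excitation 485 nm, emission 520 nm; Measure: Fluorescence-based percent inhibition, control- and blank-normalised; Benchmarks: plate control and blank wells.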
SKKanGAS inh: S. pyogenes SKKanGAS growth inhibitors in kanamycin, primary screen, streptokinase expression inhibitor project, SKKanGAS strain, BacTiter-Glo luminescence; 6 h; inhibition, % at 7.5 µM; 300,000 tested, 1.3% active; AID 1662, 2009;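 active means mean replicate score, as percent of positive control median, at least 50; inconclusive means mean below 50 but one replicate at or above 50; inactive means mean and every replicate below 50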;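 further: strain carries kanamycin resistance gene driven by streptokinase promoter and grows in 40 µg/ml kanamycin; loss of luminescence reflects streptokinase promoter inhibition or plain growth inhibition; 0% = median of DMSO wells and 100% = positive control at its reference dose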
Insulin prom up: insulin promoter activators in MIN6 cells, imaging, high-content screening, mouse beta cells | 190,000 tested, 0.3% active | MIN6 insulin promoter-GFP reporter; hits give high values | z-score at 5 µM;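 active means z-score above 3 at 5 µM with at least 500 cells counted in the well; inconclusive means wells under 500 cells, flagged as cytotoxic or low count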
WT yeast gro inh: growth inhibition of WT strain, primary screen, mitochondrial fusion inhibitor project, WT and mutant strains, chemical genetic; mitochondrial fusion phenotypic screen; inhibition, % at 10 µM; 190,000 tested, 2.1% active; in the data active means inhibition above about 58%; tested in S. cerevisiae
Autophagy HCS: autophagy modulators in MEF cells, primary screen, imaging, high-content, MEF GFP-LC3; MEF GFP-LC3 puncta imaging; test concentration mostly 10 µM; calls only at 10 µM (by protocol); 190,000 tested, 0.98% active;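 active means percentage of spot-positive cells more than 3 SD above its plate mean, without a fluorescence outlier flag or 80% toxicity; inconclusive means no clear call, values can overlap the other calls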;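 further: spot-positive cell cutoff set from DMSO-treated cells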
* marks the source's active call; other numbers are inactive results; i = inactive; u = inconclusive; x = no result given; + = active, no number.

SMILES	Cl transport mod	Rad51 HR inh	SKKanGAS inh	Insulin prom up	WT yeast gro inh	Autophagy HCS
CCCCn1c(O)c(C(C)=NCCc2c[nH]c3ccccc23)c(=O)[nH]c1=O	-0.319	x	3.9	-0.47	x	x
O=C(Nc1ccc(OC(=O)N2CCCCC2)cc1)N1CCOCC1	0.95	7.1	4.3	-0.23	0.7	i
CN1/C(=C\C=C\C2=[N+](C)c3ccc4ccccc4c3C2(C)C)C(C)(C)c2ccccc21	-6.01*	35.6	x	u	16.5	+
CN1/C(=C\C=Nc2ccccc2)C(C)(C)c2ccccc21	0.518	7.6	0.3	-2.75	-8.0	i
CN(C(=O)Oc1cccc2cccnc12)c1ccccc1	-0.534	-11.9	0.6	-0.04	-1.9	i
Cc1ccc(C[n+]2c(-c3ccc(C)cc3)cc(-c3ccc(C)cc3)cc2-c2ccc(C)cc2)cc1	x	x	105.8*	x	x	x
C/C(=N\NC(=O)c1ccccc1O)c1c(O)n(C2CCCCC2)c(=O)[nH]c1=O	x	x	49.7*	x	x	x
O=c1[nH]c(=S)[nH]c(O)c1C(c1ccccn1)c1c(O)[nH]c(=S)[nH]c1=O	-0.419	-2.3	7.5	-0.15	2.3	i
COC(=O)C(O)(c1ccc(N=Cc2ccccc2O)c(C)c1)C(F)(F)F (stereo unspecified)	-0.724	3.0	-0.6	-0.04	6.3	i
Clc1ccc(CO/N=C(\Cn2ccnc2)c2ccc(Cl)cc2Cl)c(Cl)c1	x	3.9	96.5*	x	x	x
O=C(Nc1ccc(F)cc1)N1CC2CC(C1)c1cccc(=O)n1C2 (stereo unspecified)	0.801	2.2	3.5	0.33	72.9*	i
COc1ccc(C2NCc3ccc4c(c3-n3cccc32)OCO4)cc1O (stereo unspecified)	0.397	3.7	-2.5	-1.79	4.1	+
CCCCC/C=C\C/C=C\C/C=C\C/C=C\CCCC(=O)Nc1ccc(O)cc1	0.0254	-2.5	106.9*	0.31	75.7*	x
O=C(c1cn(Cc2ccccc2F)c2ncccc12)C(F)(F)F	x	x	32.4	x	x	x
CCCCc1nc2ccccc2c(=O)n1-c1ccc(Cl)cc1[N+](=O)[O-]	x	-3.8	3.5	1.02	64.2*	i
COC(=O)C1CN(C#N)N(c2ccc(Cl)cc2)C12c1ccccc1-c1ccccc12 (stereo unspecified)	-0.0537	-6.7	67.1*	x	74.0*	i
O=c1c2ccccc2[se]n1-c1ccccc1	1.07	-2.9	88.3*	x	96.6*	i
Clc1ccc(COC(Cn2ccnc2)c2ccc(Cl)cc2Cl)cc1 (stereo unspecified)	0.646	-1.6	74.3*	x	82.8	i
Cc1ccc(C2=NCC(=O)Nc3ccc(Br)cc32)cc1	x	x	1.2	x	x	x
CSc1ccc(C(=O)C2CCCN(Cc3cccnc3)C2)cc1 (stereo unspecified)	-0.83	x	-17.0	-0.15	-3.7	i
COc1ccc(OC)c(CN2CCCC(C(=O)c3sccc3C)C2)c1 (stereo unspecified)	-2.34	x	-3.9	-0.3	x	x
COCCNC(=O)c1c(NC(=O)c2ccc(Br)o2)n(Cc2ccccc2)c2nc3ccccc3nc12	0.0675	x	61.3*	1.2	-10.6	i
COc1ccc(OC)c(NP(=O)(Oc2ccc(Cl)cc2)Oc2ccc(Cl)cc2)c1	-0.227	-2.6	19.8	-0.37	55.1	i
CCOC(=O)C1SC2(C(F)F)CC1(O)c1c(c(OC)c3occc3c1OC)O2 (stereo unspecified)	-0.744	4.2	-1.1	0.42	63.9*	i
Oc1ccc2c3c1O[C@H]1c4[nH]c5ccccc5c4C[C@@]4(O)C(C2)N(CC2CC2)CC[C@]314	0.861	6.9	-6.6	-0.2	-0.8	x
SMILES	Cl transport mod	Rad51 HR inh	SKKanGAS inh	Insulin prom up	WT yeast gro inh	Autophagy HCS
COc1ccc(NP(=O)(Oc2ccc(Cl)cc2)Oc2ccc(Cl)cc2)cc1OC	0.136	-10.9	u	-0.49	65.0*	i
Cc1cccc(OP(=O)(NCc2ccccc2)Oc2cccc(C)c2)c1	0.0712	6.7	5.4	-0.59	68.6*	i
Cc1ccc(CN2CCCN(Cc3ccc(Cl)cc3)S2(=O)=O)cc1	x	x	22.9	x	x	x
CC(C)(C)c1ccc(O)c(N=Cc2c(O)ccc3ccccc23)c1	x	x	86.7*	x	x	x
Cc1nc2c(=O)n(C)c(=O)nc-2n(C)n1	-0.0671	x	78.0*	u	9.7	i
O=C(c1ccco1)c1cn(Cc2ccc(Cl)cc2)c2ccccc12	-1.39	-8.6	29.4	-1.1	68.9*	i
Cc1oc2ccc(OC(=O)N(C)C)cc2c1C(=O)OC(C)C	-1.41	-8.1	-3.4	-0.59	75.1*	i
CCCCCCCn1c(=O)c(C(=O)Nc2cnccn2)c(O)c2ccccc21	0.103	x	59.5*	u	x	x
Cc1c(C(=O)N2CCC3(CC2)OCCO3)oc2ccc(S(=O)(=O)N3CCCCC3)cc12	0.32	x	-1.5	0.5	15.8	i
CCCCCCn1c(=O)c(C(=O)Nc2ncccc2C)c(O)c2ccccc21	x	x	94.2*	x	x	x
CCCCn1c(=O)c(C(=O)Nc2ncccc2C)c(O)c2ccccc21	x	x	107.1*	x	x	x
CCCCn1nc(C)c(C(=O)O)c1Cl	-0.0743	x	-5.9	-0.2	x	x
CC(C)=CCc1c(O)cc2c(c1O)C(=O)CC(c1ccc(O)cc1)O2 (stereo unspecified)	-0.0779	10.1	50.2*	0.9	x	x
O=C(Oc1c(Cl)cc(Cl)c2ccccc12)N1CCCCC1	-0.181	-0.6	30.7	x	73.3*	i
CCCCCCn1c(=O)c(C(=O)Nc2cccc(C)n2)c(O)c2ccccc21	x	x	-2.7	x	x	x
CC1CCC/C=C/C2CC(O)CC2C(O)/C=C/C(=O)O1 (stereo unspecified)	x	x	-0.3	u	-7.4	i
CC(C)CCC1(CN2CCCC2=O)C(=O)NC(=O)NC1=O	-0.103	-10.5	-3.4	-0.02	5.9	i
CC[C@@H](C(N)=O)N1CCCC1=O	0.83	3.0	-0.5	-0.02	0.6	x
Cc1ccc(-c2cc(-c3ccc(C)cc3)[n+](-c3ccc(C(=O)O)cc3)c(-c3ccc(C)cc3)c2)cc1	x	x	-0.1	x	x	x
COc1ccccc1-n1c(O)c(/C=C2\C=Nc3ccccc32)c(=O)[nH]c1=O	x	x	1.2	x	x	x
Cc1ccc(OP(=O)(Nc2cccc(C)c2)Oc2ccc(C)cc2)cc1	x	x	76.2*	x	x	x
Clc1ccc(CSC(Cn2ccnc2)c2ccc(Cl)cc2Cl)cc1 (stereo unspecified)	0.124	-0.6	x	x	83.8	i
COC(=O)C1=CO[C@@H](C)[C@H]2CN3CC[C@]4(C(=O)Nc5ccccc54)[C@@H]3C[C@H]12	x	0.7	4.4	x	x	x
CNC(=O)c1cccn(Cc2cccc(C(F)(F)F)c2)c1=O	0.271	6.1	0.0	0.66	15.0	i

Source: PubChem BioAssay (several laboratories)
